Assay results collected from several papers.

The pKa of `COc1cccc(C=CCC(=O)O)c1OC` is reported as ~4.2.
`Cc1cnc(N2CC3(CCOCC3)C2)c(C(=O)Nc2ccc(C(=O)N3CCc4cc(C(=O)Nc5c(C)cccc5F)sc4-c4ccccc43)cc2)c1` has a pKa of 4.8.
With `Cc1cc(Cl)cc(S(C)(=O)=O)c1NC(=O)c1cc(Br)nn1-c1ncccc1Cl` the pKa was 8.95 (potentiometric).
`CC(C)CC(=O)N1CCC[C@H](COc2cccc3c2C(N)=NS(=O)(=O)N3)C1` has a pKa of 6.31.
With `CC(C)(C)CCN1CC2C(CNC(=O)c3cc(Cl)cc(Cl)c3)C2C1` (stereo not shown) the pKa was 8.1.
With `COc1ccc(S(=O)(=O)N/N=C/c2cccc(C(=O)O)c2)cc1OC` the pKa was 6.69 (aqueous buffer).
For `CC#Cc1cncc(-c2ccc3c(c2)[C@@]2(N=C(C)C(N)=N2)[C@]2(CC[C@H](OC)CC2)C3)c1`, the pKa was 6.4.
`CS(=O)(=O)N1CCN(Cc2cc3nc(-c4cccc5[nH]ncc45)nc(N4CCOCC4)c3s2)CC1` gave a pKa of 4.24.
With `CCn1c(C(=O)N(C2CC2)C2CC2)cc2c3c(ncn3C)c(Nc3cc(C)n(C)n3)nc21` the pKa was 4.
With `C=CC(=O)N(C)CCOc1c(N)ncnc1-c1cc(F)cc(NC(=O)c2ccc(C3CC3)cc2F)c1C` the pKa was 4.1.
`COC(=O)c1ccc(/C=N/NS(=O)(=O)c2ccc(OC)c(OC)c2)cc1` gave a pKa of 6.86 (aqueous buffer).
`O=C1c2c(O)cc(O)cc2O[C@H](c2cc(O)c(O)c(O)c2)[C@H]1O` gave a pKa of 7.9 (absorbance; aqueous buffer; pH 3.1).
The pKa of `COc1ccccc1Oc1c(NS(=O)(=O)c2ccc(C(C)(C)C)cc2)nc(-c2ncccn2)nc1OCCO` is reported as 5.11.
